# Bioassay records deposited in PubChem by several laboratories.
# NSD2 HMT inh – NSD2 histone methyltransferase inhibitors, primary screen, biochemical, AlphaScreen, single concentration, set 2; Histone-lysine N-methyltransferase NSD2 (Homo sapiens), O96028; NSD2 peptide methylation, 120 min; hit rate 0.54% among 310,000; inhibition, % at 12.5 µM; in the data active means inhibition above about 50%
# FGF22 binding – binders of human FGF22 protein, primary screen, FGF22 synaptogenesis inhibitor project, biophysical, thermal shift, single point; Fibroblast growth factor 22 (Homo sapiens), Q9HCT0; recombinant FGF22 thermal shift, SYPRO orange fluorescence; percent of sucrose octasulfate shift, DMSO zero; activity (Tm shift, normalised), % at 9.99 µM; hit rate 1.5% among 340,000;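 active means mean Tm shift, scaled 0 neutral to 100 positive control, at about 1.3% or above, every replicate too, limit read from the data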
# UCH37 inh – inhibitors of human UCH37 deubiquitinase, primary screen, biochemical, Ub-AMC cleavage, fluorescence. Ubiquitin carboxyl-terminal hydrolase isozyme L5 (Homo sapiens), Q9Y5K5. purified proteasome/UCH37. inhibition, % (test concentration not listed). hit rate 0.33% among 330,000. AID 588478, 2011;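 active means mean inhibition over replicate wells above about 20%, limit read from the data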;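 further: 0% = compound-free wells with enzyme and 100% = wells lacking proteasome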
# Target sequence (Q9Y5K5 whole entry, looked up): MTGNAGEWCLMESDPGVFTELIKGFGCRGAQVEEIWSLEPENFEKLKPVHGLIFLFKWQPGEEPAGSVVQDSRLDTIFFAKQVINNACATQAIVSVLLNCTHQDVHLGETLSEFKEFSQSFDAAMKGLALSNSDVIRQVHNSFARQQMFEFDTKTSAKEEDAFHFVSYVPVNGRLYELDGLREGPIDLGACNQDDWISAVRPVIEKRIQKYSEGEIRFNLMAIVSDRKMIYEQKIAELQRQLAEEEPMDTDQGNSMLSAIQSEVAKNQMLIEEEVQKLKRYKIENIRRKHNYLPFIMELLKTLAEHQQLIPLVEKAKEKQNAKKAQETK
#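 Material: human UCH37 enzyme supplied as purified proteasome complex / Amount: 0.15 nM proteasome as dispensed / Buffer or medium: pH 7.4 Tris-HCl (50 mM) with ovalbumin, ATP-MgCl2, DTT / Times: preincubation 30 min, reaction 25 min, room temperature / Technique: AMC fluorescence from Ub-AMC cleavage, excitation 355 nm, emission 460 nm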
# Casp6 inh – human caspase-6 inhibitors, primary screen, biochemical, VEID-R110 fluorescence, single point, set 2. inhibition, % at 12.5 µM. AID 686996, 2013. purified caspase-6, Z-VEID-R110 cleavage fluorescence. hit rate 0.53% among 350,000;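 active means mean inhibition across replicates at least about 35%, with every replicate also reaching that limit, limit read from the data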;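 further: 0% = median of neutral control wells and 100% = no fluorescence left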
# SIRT5 block – SIRT5 desuccinylase inhibitors, primary screen, biochemical, fluorescence imaging, single point, set 5; NAD-dependent protein deacylase sirtuin-5, mitochondrial (Homo sapiens), Q9NXA8; Purified SirT5, succinyl-peptide AMC, trypsin-coupled fluorescence; inhibition, % at 15 µM; hit rate 1.1% among 330,000; AID 652115, 2013; in the data active means inhibition above about 15%
# * = called active by the depositor; . = no result shown. In the library only some 2.6% were active in any assay of this set; here they are far more common.
SMILES,NSD2 HMT inh,FGF22 binding,UCH37 inh,Casp6 inh,SIRT5 block
Cc1nc(Cl)sc1C(=O)Nc1ccccc1Cl,-2,0,1,12,-2
N/C(=N\OC(=O)c1cc(Br)ccc1Cl)c1ccccn1,-8,43*,0,-1,1
O=C(C[C@@H]1CC[C@H](NC(=O)C2CC2)[C@@H](CO)O1)Nc1ccccc1,.,0,.,-7,0
C[C@H](CO)N1C[C@H](C)[C@@H](CN(C)Cc2ccc(Cl)c(Cl)c2)Oc2c(NC(=O)c3ccc(-c4nccs4)cc3)cccc2C1=O,.,0,.,1,19*
O=C(NCCc1ccccc1)C1CCN(S(=O)(=O)N2CCOCC2)CC1,0,44*,2,1,-1
O=C1C(c2c(O)[nH]c3ccccc23)=Nc2ccccc21,.,0,3,2,11
Cc1nn(C(=O)CN2C(=O)c3ccccc3C2=O)c(C)c1Br,-1,.,28*,.,.
CCC(C)NC(=O)C(=O)NC1CCCC1 (stereo not drawn),-6,44*,5,2,-1
CCn1nc(CC(=O)O)c2ccccc2c1=O,-1,44*,0,.,-1
CC(=O)c1c(C)nc(-c2ccc(OCC(=O)Nc3ccccc3)cc2)n1O,0,0,2,3,2
C[C@H]1CCCCO[C@H](CN(C)Cc2ccc(Cl)c(Cl)c2)[C@@H](C)CN([C@@H](C)CO)C(=O)c2cc(NS(=O)(=O)c3ccc(F)cc3)ccc2O1,.,0,.,2,15*
CCOC(=O)c1nn(-c2ccccc2)cc1O,-1,0,-3,0,28*
O=C1NC2(CCCCC2)C(=O)N1Cc1cccc(C(F)(F)F)c1,-3,43*,2,0,0
COc1ccc(Br)cc1C(=O)Nc1ccc(C(=O)O)cc1,8,.,1,1,-4
O=C(O)Cn1cnc2sc3c(c2c1=O)CCCC3,-3,0,1,1,1
O=C(O)C1Cc2[nH]cnc2C(c2ccc(F)cc2)N1 (stereo not drawn),1,43*,3,-3,-1
COc1ccc(NC(=O)Nc2ccc3c(c2)C(=O)N([C@@H](C)CO)C[C@H](C)[C@H](CN(C)Cc2ccc(-c4ccccc4)cc2)O3)cc1,.,-1,.,-2,20*
C[C@@H]1CN([C@H](C)CO)C(=O)c2cc(NC(=O)C3CCCCC3)ccc2O[C@@H]1CN(C)C(=O)Nc1ccc(F)cc1,.,1,.,1,-2
CC(C)[C@@H](C)NC(=O)N(C)C[C@@H]1OCc2ccccc2-c2ccccc2C(=O)N([C@@H](C)CO)C[C@H]1C,.,0,.,-2,0
COc1cc(/C=N/NC(=S)Nc2cccc(C(=O)O)c2)cc(OC)c1OC,1,0,.,2,23*
O=C(c1cnccn1)N1CC(=O)N2[C@H](C1)[C@@H](c1ccc(C#CCc3ccccc3)cc1)[C@@H]2CO,.,1,.,2,1
CCOC(=O)c1[nH]c(C)c(C(C)=NO)c1C,.,.,-1,.,.
O=C(NC1CCCCC1)N[C@H]1C=C[C@@H](CC(=O)N2CCOCC2)O[C@@H]1CO,.,0,.,37*,8
CNc1nc2cc([N+](=O)[O-])c([N+](=O)[O-])cc2nc1NC,4,0,41*,2,1
O=C(c1cc2cc(F)ccc2[nH]1)N(Cc1cccnc1)CC1CCCN(C2CCCCC2)C1 (stereo not drawn),5,0,3,-11,2
SMILES,NSD2 HMT inh,FGF22 binding,UCH37 inh,Casp6 inh,SIRT5 block
C[C@H](CO)N1C[C@H](C)[C@H](CN(C)C(=O)NC2CCCCC2)Oc2cc(C#Cc3cccc(F)c3)ccc2S1(=O)=O,.,0,.,-1,-3
Cc1c(N=Nc2ccc(O)cc2)c(=O)n(-c2ccccc2)n1C,-1,0,3,5,6
NC(=O)c1cc(N)ccc1N1CCCC1,51*,.,-30,5,1
CCOC(=O)C1(C)/C(=N/Nc2ccccc2)C(=O)C(=O)N1c1ccccc1 (stereo not drawn),5,.,9,.,.
C[C@@H]1CN([C@@H](C)CO)C(=O)c2ccccc2-c2ccccc2CO[C@@H]1CN(C)Cc1ccccc1C(F)(F)F,.,0,.,0,12
CC(=O)C1=C(O)C(=Cc2ccccc2)OC1=O,6,0,.,21,20*
COc1cccc(NC(=O)N(C)C[C@@H]2Oc3ncc(C4=CCCCC4)cc3C(=O)N([C@@H](C)CO)C[C@@H]2C)c1,.,0,.,-1,1
